Laboratory results published in ChEMBL document CHEMBL3232854, “Agonists for the adenosine A1 receptor with tunable residence time. A Case for nonribose 4-amino-6-aryl-5-cyano-2-thiopyrimidines” (J Med Chem, 2014).

What was measured:
[1] = molecular target: T1, Adenosine receptor A1 (Homo sapiens) (UniProt P30542); test: Displacement of [3H]DPCPX from human adenosine A1 receptor expressed in CHO cell membranes at 1 uM after 1 hr by beta scintillation counting analysis relative to control
T1 sequence (whole entry): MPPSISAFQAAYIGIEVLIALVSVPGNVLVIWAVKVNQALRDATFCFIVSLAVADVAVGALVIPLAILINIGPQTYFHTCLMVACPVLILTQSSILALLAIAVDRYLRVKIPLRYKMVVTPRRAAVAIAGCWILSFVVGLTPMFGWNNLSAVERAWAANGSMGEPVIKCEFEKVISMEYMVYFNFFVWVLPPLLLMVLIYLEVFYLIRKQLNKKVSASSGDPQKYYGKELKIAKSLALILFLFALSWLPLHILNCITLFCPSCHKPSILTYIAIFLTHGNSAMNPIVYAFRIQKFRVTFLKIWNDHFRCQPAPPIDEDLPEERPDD
In short: (§1)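 Membranes from CHO cells stably expressing human A1 receptor (5 μg protein) incubated with [3H]DPCPX in 25 mM Tris-HCl pH 7.4, 5 mM MgCl2, 0.1% CHAPS, 1 h at 25 °C; nonspecific binding with 100 μM CPA; GF/B filtration, three ice-cold washes, scintillation counting. Single 1 μM points from ≥2 experiments in duplicate; Ki by nonlinear regression (radioligand KD 1.6 nM), ≥3 experiments in duplicate.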

[2] = molecular target: T1, Adenosine receptor A1 (Homo sapiens); test: Ratio for displacement of [3H]DPCPX from human adenosine A1 receptor expressed in CHO cell membranes at 10 times Ki after 15 mins by dual-point competition association assay to ratio for displacement of [3H]DPCPX from human adenosine A1 receptor expressed in CHO cell membranes 10 times Ki after 120 mins by dual-point competition association assay
[3] = molecular target: T2, Adenosine receptor A3 (Homo sapiens) (UniProt P0DMS8); test: Displacement of [3H]PSB11 from human adenosine A3 receptor expressed in CHO cell membranes at 1 uM after 2 hrs by beta scintillation counting analysis relative to control
T2 sequence (whole entry): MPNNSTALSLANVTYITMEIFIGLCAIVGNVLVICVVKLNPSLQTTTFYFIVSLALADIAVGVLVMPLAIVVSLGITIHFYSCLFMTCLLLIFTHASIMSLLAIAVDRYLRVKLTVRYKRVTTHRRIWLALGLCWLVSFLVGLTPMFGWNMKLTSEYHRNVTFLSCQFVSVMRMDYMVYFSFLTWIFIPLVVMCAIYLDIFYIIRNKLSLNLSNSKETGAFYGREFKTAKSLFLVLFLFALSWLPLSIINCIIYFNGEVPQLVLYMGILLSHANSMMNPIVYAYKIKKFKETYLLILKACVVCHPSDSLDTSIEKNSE
In short: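 CHO membranes stably expressing human A3 receptor (45 μg protein) incubated with [3H]PSB11 and 1 μM compound in 50 mM Tris-HCl pH 8.0, 10 mM MgCl2, 1 mM EDTA, 0.01% CHAPS, 2 h at 25 °C; nonspecific binding with 100 μM NECA; filtration, washes without CHAPS, scintillation counting; ≥2 experiments in duplicate.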

[4] = molecular target: T3, Adenosine receptor A2b (Homo sapiens) (UniProt P29275); test: Displacement of [3H]PSB603 from human adenosine A2B receptor expressed in CHO cell membranes at 1 uM after 2 hrs by beta scintillation counting analysis relative to control
T3 sequence (whole entry): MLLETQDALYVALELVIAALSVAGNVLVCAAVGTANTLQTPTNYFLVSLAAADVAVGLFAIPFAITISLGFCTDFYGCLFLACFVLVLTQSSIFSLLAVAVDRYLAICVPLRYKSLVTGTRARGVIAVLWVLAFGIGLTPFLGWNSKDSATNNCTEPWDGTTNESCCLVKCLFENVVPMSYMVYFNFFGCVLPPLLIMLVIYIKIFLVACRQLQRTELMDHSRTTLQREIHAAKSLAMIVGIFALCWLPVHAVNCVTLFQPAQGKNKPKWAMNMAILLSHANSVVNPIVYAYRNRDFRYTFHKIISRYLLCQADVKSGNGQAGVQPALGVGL

Adenosine receptor A1 [5] = molecular target: T4, Adenosine receptor A1 (Homo sapiens, UniProt P30542); test: Agonist activity human adenosine A1 receptor expressed in CHO cell membranes assessed as stimulation of [35S]GTPgammaS binding preincubated for 30 mins followed by radioligand addition measured after 90 mins by beta scintillation counting analysis; assay type: functional
T4 sequence (P30542 whole entry): T1 sequence (whole entry)

[6] = molecular target: Adenosine receptor A2a (Homo sapiens) (UniProt P29274); test: Displacement of [3H]ZM241385 from human adenosine A2A receptor expressed in HEK293 cell membranes at 1 uM after 2 hrs by beta scintillation counting analysis relative to control
Sequence of Adenosine receptor A2a (Homo sapiens) (P29274 whole entry): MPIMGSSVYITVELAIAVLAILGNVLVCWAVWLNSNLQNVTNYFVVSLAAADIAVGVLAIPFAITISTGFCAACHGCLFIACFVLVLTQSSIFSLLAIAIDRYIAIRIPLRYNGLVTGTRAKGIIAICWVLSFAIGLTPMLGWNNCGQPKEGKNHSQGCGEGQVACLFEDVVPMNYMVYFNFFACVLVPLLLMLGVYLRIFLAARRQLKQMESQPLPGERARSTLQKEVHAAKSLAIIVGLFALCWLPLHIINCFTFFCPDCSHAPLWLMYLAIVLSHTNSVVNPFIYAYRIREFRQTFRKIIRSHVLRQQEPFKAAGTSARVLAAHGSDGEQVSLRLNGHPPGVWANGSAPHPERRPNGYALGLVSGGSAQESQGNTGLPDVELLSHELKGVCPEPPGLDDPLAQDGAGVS
In short: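 HEK 293 membranes stably expressing human A2A receptor (25 μg protein) incubated with [3H]ZM241385 in 50 mM Tris-HCl pH 7.4, 2 h at 25 °C; compounds at 1 μM; nonspecific binding with 100 μM CPA; GF/B filtration, ice-cold washes, scintillation counting; ≥2 experiments in duplicate.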

Adenosine receptor A1 [7] = molecular target: T4, Adenosine receptor A1; test: Displacement of [3H]DPCPX from human adenosine A1 receptor expressed in CHO cell membranes after 1 hr by beta scintillation counting analysis; in short: as §1
[8] = molecular target: T1, Adenosine receptor A1 (Homo sapiens); test: Displacement of [3H]DPCPX from human adenosine A1 receptor expressed in CHO cell membranes assessed as residence time on receptor at 10 times Ki after 90 mins by competition association assay
[9] = molecular target: T1, Adenosine receptor A1 (Homo sapiens); test: Agonist activity human adenosine A1 receptor expressed in CHO cell membranes assessed as stimulation of [35S]GTPgammaS binding preincubated for 30 mins followed by radioligand addition measured after 90 mins by beta scintillation counting analysis relative to N6-cyclopentyladenosine; assay type: functional

Row | inhibition [1] [%] | Ratio [2] | inhibition [3] [%] | inhibition [4] [%] | EC50 (Adenosine receptor A1 [5]) [nM] | inhibition [6] [%] | Ki (Adenosine receptor A1 [7]) [nM] | TIME [8] [h] | Emax [9] [%] | SMILES
1 | 44 |  |  |  |  |  |  |  |  | Cc1ccc(-c2nc(SCc3csc(-c4ccc(Cl)cc4)n3)nc(N)c2C#N)cc1
2 | 49 |  |  |  |  |  |  |  |  | CCOc1ccc(-c2nc(SCc3csc(-c4ccc(Cl)cc4)n3)nc(N)c2C#N)cc1
3 |  | 1.4 | 9 | 7.5 | 9.5 | 2.5 | 9.9 | 1.06 | 82 | N#Cc1c(N)nc(SCc2csc(-c3ccc(I)cc3)n2)nc1-c1ccc2c(c1)OCO2
4 |  | 0.97 | 5.5 | 2.5 | 3.9 | 44 | 14 |  | 112 | CC(=O)Nc1ccc(-c2nc(SCc3csc(-c4ccc(Cl)cc4)n3)nc(N)c2C#N)cc1
5 |  | 1.24 |  |  |  |  | 42 | 0.5 |  | N#Cc1c(N)nc(SCc2csc(-c3cccc(Cl)c3)n2)nc1-c1ccc2c(c1)OCO2
6 |  | 1.67 | -1.8 | 1.7 | 4.6 | 2.9 | 5.2 | 0.983 | 60 | N#Cc1c(N)nc(SCc2csc(-c3ccc(Br)cc3)n2)nc1-c1ccc2c(c1)OCO2
7 |  | 1.15 |  |  |  |  | 83 |  |  | N#Cc1c(N)nc(SCc2c[nH]cn2)nc1-c1ccc2c(c1)OCO2
8 |  | 1.18 | 3 | 3.5 | 12 | 10 | 4.8 |  | 99 | N#Cc1c(N)nc(SCc2csc(-c3ccc(Cl)cc3)n2)nc1-c1ccc(OCCO)cc1
9 |  | 0.93 |  |  |  |  | 2.5 |  |  | N#Cc1c(N)nc(SCc2csc(-c3ccc4c(c3)OCO4)n2)nc1-c1ccc2c(c1)OCO2
10 |  | 1.29 |  |  |  |  | 75 | 0.588 |  | N#Cc1c(N)nc(SCc2csc(-c3ccccc3Cl)n2)nc1-c1ccc2c(c1)OCO2
11 |  | 1.17 |  |  |  |  | 6.3 |  |  | N#Cc1c(N)nc(SCc2csc(C3CCCCC3)n2)nc1-c1ccc2c(c1)OCO2
12 |  | 1.17 |  |  |  |  | 15 |  |  | N#Cc1c(N)nc(SCc2coc(-c3ccc(Cl)cc3)n2)nc1-c1ccc2c(c1)OCO2
13 |  | 1 | 11 | 3.5 | 1.9 | 3.2 | 1.8 |  | 104 | COc1ccc(-c2nc(CSc3nc(N)c(C#N)c(-c4ccc5c(c4)OCO5)n3)cs2)cc1
14 | 23 |  |  |  |  |  |  |  |  | N#Cc1c(N)nc(SCc2csc(-c3ccc(Cl)c(Cl)c3)n2)nc1-c1ccc2c(c1)OCO2
15 |  | 1.24 |  |  |  |  | 15 | 0.0508 |  | N#Cc1c(N)nc(SCc2coc(-c3cccc(F)c3)n2)nc1-c1ccc2c(c1)OCO2
16 |  |  |  |  |  |  | 185 |  |  | N#Cc1c(N)nc(SCc2csc(-c3ccc(Cl)cc3)n2)nc1-c1ccc(OC(F)(F)F)cc1
17 |  | 0.99 |  |  |  |  | 15 |  |  | N#Cc1c(N)nc(SCc2csc(-c3ccc(Cl)cc3)n2)nc1-c1ccc(O)cc1
18 |  | 1.15 |  |  |  |  | 3.1 |  |  | Cc1ccc(-c2nc(CSc3nc(N)c(C#N)c(-c4ccc5c(c4)OCO5)n3)cs2)cc1
19 |  | 1.46 |  |  |  |  | 12 | 0.375 |  | N#Cc1c(N)nc(SCc2csc(-c3ccccc3F)n2)nc1-c1ccc2c(c1)OCO2
20 |  | 1.2 |  |  |  |  | 18 |  |  | N#Cc1c(N)nc(SCc2csc(-c3ccc(C(F)(F)F)cc3)n2)nc1-c1ccc2c(c1)OCO2
21 |  | 0.95 |  |  |  |  | 11 |  |  | N#Cc1c(N)nc(SCc2csc(-c3ccc([N+](=O)[O-])cc3)n2)nc1-c1ccc2c(c1)OCO2
22 |  |  |  |  |  |  | 233 |  |  | CN(C)c1ccc(-c2nc(SCc3csc(-c4ccc(Cl)cc4)n3)nc(N)c2C#N)cc1
23 |  | 1.64 | 4.5 | 0 | 4.9 | 4.5 | 14 | 0.857 | 71 | N#Cc1c(N)nc(SCc2csc(-c3ccc(Cl)cc3)n2)nc1-c1ccc2c(c1)OCO2
24 |  | 0.81 | 18 | 12 | 1.8 | 21 | 1.9 | 0.02 | 65 | N#Cc1c(N)nc(SCc2csc(N3CCOCC3)n2)nc1-c1ccc2c(c1)OCO2
25 |  | 1.1 | 24 | 20 | 4.6 | -2 | 2.4 |  | 84 | N#Cc1c(N)nc(SCc2csc(-c3ccccc3)n2)nc1-c1ccc2c(c1)OCO2
26 | 73 |  |  |  |  |  |  |  |  | COc1ccc(-c2nc(SCc3csc(-c4ccc(Cl)cc4)n3)nc(N)c2C#N)cc1
27 |  | 1.01 |  |  |  |  | 20 |  |  | N#Cc1c(N)nc(SCc2coc(-c3ccc(F)cc3)n2)nc1-c1ccc2c(c1)OCO2
28 |  | 1.22 |  |  |  |  | 6.7 | 0.575 |  | N#Cc1c(N)nc(SCc2csc(-c3ccc(F)cc3)n2)nc1-c1ccc2c(c1)OCO2
29 |  | 1.24 |  |  |  |  | 8.9 | 0.538 |  | N#Cc1c(N)nc(SCc2csc(-c3ccc(Cl)cc3)n2)nc1-c1ccccc1
30 |  | 1.24 |  |  |  |  | 14 | 0.55 |  | N#Cc1c(N)nc(SCc2csc(-c3cccc(F)c3)n2)nc1-c1ccc2c(c1)OCO2
